In one data set the target is CYP3A4 (Homo sapiens, UniProt P08684). In words: Inhibition of CYP3A4. It is filed as in vitro ADME. To be noted: isobavachin 1, 10, 100 μM; substrate nifedipine (40 μM). The method in brief:
(§1)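 Recombinant human CYPs (CYP1A2 and 3A4 at 0.05 mg/ml; CYP2C8 and 2E1 at 0.1 mg/ml) with probe substrate in Tris-HCl 50 mM pH 7.4, MgCl2 5 mM and NADPH 1 mM at 37 °C for 60 min. Run without (control) or with test compound at 1, 10 or 100 μM. Acetonitrile stop; metabolite by UHPLC-TQD-MS; activity versus control, triplicate.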

The subject of another data set is expressed UGT enzymes. In words: Reaction phenotyping with expressed UGT enzymes. It is filed as in vitro ADME, human. As to conditions: isobavachin at 10 μM (Figure S4B).
A short description of data set [1]: Glucuronidation of isobavachin by MLM, enzyme kinetics. It is filed as in vitro ADME, mice.
A further data set addresses T1, UGT1A7 (Homo sapiens, UniProt Q9HAW7).
T1 sequence (Q9HAW7 26-530): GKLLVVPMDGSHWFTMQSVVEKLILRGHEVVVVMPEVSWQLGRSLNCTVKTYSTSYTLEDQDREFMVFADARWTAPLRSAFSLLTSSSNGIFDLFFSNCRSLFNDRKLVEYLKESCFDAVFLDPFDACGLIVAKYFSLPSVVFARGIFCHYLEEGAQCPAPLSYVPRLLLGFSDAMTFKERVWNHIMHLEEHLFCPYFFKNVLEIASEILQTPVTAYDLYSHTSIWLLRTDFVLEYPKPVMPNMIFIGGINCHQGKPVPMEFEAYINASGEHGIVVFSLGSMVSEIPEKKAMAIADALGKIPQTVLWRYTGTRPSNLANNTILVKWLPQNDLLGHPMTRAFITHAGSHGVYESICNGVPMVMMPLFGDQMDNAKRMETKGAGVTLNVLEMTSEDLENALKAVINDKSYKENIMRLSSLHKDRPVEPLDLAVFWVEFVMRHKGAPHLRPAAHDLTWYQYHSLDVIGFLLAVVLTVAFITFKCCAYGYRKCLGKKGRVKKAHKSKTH
The data set can be described thus: Glucuronidation of isobavachin by recombinant UGT1A7, enzyme kinetics. It is filed as in vitro ADME. To be noted: formation of G1, substrate inhibition model.

The target in another data set is CYP2E1 (Homo sapiens, UniProt P05181). In words: Inhibition of CYP2E1. To be noted: isobavachin 1, 10, 100 μM; substrate chlorzoxazone (200 μM). It is filed as in vitro ADME. The method in brief: as §1
Sequence of CYP2E1 (P05181 whole entry): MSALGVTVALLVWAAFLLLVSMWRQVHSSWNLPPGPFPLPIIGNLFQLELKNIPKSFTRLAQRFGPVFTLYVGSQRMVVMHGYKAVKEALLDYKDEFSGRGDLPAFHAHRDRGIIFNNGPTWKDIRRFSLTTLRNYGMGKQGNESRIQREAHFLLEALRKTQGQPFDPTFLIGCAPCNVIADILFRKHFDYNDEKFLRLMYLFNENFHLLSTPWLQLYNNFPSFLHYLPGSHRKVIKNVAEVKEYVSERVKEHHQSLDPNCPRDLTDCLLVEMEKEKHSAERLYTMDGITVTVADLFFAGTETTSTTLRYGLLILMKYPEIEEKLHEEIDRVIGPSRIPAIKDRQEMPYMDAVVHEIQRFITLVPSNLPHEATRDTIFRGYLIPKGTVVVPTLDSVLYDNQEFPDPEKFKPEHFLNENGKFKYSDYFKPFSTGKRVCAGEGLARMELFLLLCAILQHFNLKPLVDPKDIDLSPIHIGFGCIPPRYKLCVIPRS
Another data set addresses T2, UGT1A9 (Homo sapiens, UniProt O60656).
T2 sequence (O60656 26-530): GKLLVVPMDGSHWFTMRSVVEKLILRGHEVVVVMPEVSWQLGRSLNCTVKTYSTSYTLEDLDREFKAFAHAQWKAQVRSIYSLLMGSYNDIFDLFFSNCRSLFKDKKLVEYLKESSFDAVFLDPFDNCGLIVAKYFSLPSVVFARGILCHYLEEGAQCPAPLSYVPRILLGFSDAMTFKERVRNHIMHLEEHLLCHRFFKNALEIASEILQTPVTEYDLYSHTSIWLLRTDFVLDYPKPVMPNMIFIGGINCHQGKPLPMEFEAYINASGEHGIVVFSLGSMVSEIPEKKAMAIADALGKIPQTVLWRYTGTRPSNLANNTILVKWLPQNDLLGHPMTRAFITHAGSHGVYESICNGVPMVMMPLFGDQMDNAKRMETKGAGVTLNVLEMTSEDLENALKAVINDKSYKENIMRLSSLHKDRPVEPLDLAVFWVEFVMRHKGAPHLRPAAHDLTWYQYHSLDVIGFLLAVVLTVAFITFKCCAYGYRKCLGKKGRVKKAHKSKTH
The data set can be described thus: Glucuronidation of isobavachin by recombinant UGT1A9, enzyme kinetics. It is filed as in vitro ADME. To be noted: formation of G1, substrate inhibition model.

The target in a further data set is T3, UGT1A6 (Homo sapiens, UniProt P19224).
T3 sequence (P19224 27-532): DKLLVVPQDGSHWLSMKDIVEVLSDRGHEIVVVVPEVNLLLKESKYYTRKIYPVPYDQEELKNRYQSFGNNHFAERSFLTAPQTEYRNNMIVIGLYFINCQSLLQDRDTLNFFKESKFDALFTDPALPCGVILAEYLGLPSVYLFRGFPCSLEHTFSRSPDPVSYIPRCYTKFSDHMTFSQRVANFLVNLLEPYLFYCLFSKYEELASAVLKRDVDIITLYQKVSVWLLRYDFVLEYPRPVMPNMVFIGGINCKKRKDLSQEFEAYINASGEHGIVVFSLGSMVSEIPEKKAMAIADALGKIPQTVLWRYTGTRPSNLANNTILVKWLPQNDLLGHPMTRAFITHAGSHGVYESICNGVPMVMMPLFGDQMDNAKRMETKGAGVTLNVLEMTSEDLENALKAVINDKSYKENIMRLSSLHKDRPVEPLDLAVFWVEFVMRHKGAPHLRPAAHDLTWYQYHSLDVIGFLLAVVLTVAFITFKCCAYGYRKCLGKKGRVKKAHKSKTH
In words: Glucuronidation of isobavachin by recombinant UGT1A6, enzyme kinetics. It is filed as in vitro ADME. As to conditions: substrate inhibition constant, substrate inhibition model.

A short description of data set [2]: Mono-oxidation of isobavachin by MLM, enzyme kinetics. It is filed as in vitro ADME, mice.
A further data set has as its target CYP2C9 (Homo sapiens, UniProt P11712). In words: Inhibition of CYP2C9. It is filed as in vitro ADME.

“And” between values parts separate entries of the source, which are not always exact repeats. Identical values can stand only once.

What is called IC50 is the concentration that gives 50% inhibition.

Sequence of CYP2C9 (P11712 whole entry): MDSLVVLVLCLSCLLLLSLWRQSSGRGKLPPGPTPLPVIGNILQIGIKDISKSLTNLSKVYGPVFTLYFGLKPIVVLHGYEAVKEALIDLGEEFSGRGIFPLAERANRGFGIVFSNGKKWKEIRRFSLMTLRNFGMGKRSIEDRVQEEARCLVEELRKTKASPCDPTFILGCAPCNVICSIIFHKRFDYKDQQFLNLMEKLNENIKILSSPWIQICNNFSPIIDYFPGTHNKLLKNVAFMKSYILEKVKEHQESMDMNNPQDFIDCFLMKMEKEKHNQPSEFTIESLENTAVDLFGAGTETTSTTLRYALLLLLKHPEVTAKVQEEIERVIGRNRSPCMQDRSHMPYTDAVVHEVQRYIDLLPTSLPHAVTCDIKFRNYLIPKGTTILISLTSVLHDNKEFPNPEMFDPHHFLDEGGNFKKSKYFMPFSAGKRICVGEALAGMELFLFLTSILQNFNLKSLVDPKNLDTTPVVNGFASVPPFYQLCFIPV
Sequence of CYP3A4 (P08684 whole entry): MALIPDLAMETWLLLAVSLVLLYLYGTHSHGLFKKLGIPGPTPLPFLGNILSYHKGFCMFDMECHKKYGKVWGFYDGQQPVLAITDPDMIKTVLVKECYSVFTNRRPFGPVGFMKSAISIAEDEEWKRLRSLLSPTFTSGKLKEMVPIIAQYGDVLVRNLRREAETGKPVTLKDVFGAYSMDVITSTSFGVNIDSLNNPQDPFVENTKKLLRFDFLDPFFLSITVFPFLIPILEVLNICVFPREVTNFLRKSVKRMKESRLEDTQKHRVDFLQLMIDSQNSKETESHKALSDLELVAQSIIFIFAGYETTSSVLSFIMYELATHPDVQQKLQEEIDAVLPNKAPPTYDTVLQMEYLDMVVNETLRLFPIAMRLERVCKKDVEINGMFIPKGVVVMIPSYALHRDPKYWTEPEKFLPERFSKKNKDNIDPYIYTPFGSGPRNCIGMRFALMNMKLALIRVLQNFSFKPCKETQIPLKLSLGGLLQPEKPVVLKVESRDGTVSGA

Turning to `CC(C)=CCc1c(O)ccc2c1O[C@H](c1ccc(O)cc1)CC2=O` [isobavachin], the inhibitory effects entry at CYP3A4 and on CYP2E1 was “negligible or weak” throughout. In addition, in the data set on expressed UGT enzymes, the “UGT enzymes involved in glucuronidation” value is “UGT1A1, 1A6, 1A7, 1A8, 1A9 and 2B4 have an important role in glucuronidation reaction”. In addition, the “CLint (CLmax)” value is 144.94 ± 11.20 μl/min per mg in [1] (formation of G1, Michaelis–Menten model); 29.60 ± 9.00 μl/min per mg in [1] (formation of G2, substrate inhibition model); 109.18 ± 24.17 μl/min per mg at UGT1A7; 202.62 ± 48.80 μl/min per mg on UGT1A9; 35.46 μl/min per mg and 35.46 ± 5.98 μl/min per mg in data set [2] (formation of M1, Michaelis–Menten model); 64.32 μl/min per mg and 64.32 ± 17.18 μl/min per mg in data set [2] (formation of M2, substrate inhibition model). Also, the “CLint (CLmax)” value in data set [2] (formation of M3, substrate inhibition model) was 47.43 μl/min per mg and 47.43 ± 7.99 μl/min per mg. The Ki on UGT1A7 (substrate inhibition constant) was found to be 27.54 ± 5.39 µM; on UGT1A9 (substrate inhibition constant), 38.39 ± 8.88 µM; on UGT1A6 (formation of G1), 21.97 ± 5.84 µM; on UGT1A6 (formation of G2), 12.71 ± 2.60 µM; at CYP2C9 (substrate tolbutamide, mixed-type model (not selected)) it was 0.27 ± 0.1 µM; at CYP2C9 (substrate tolbutamide, non-competitive model (selected, smallest AIC and SC)), 0.22 ± 0.02 µM. In addition, the Vmax was determined as 3593.00 ± 487.20 pmol/min per mg at UGT1A7 and 3167.00 ± 426.4 pmol/min per mg on UGT1A9. At CYP2C9, this compound had an IC50 of 0.04 ± 0.005 µM. The residual activities on CYP2C9 (10 μM isobavachin) is reported as 1.04 % of the negative control. Further, the Inhibition type entry at CYP2C9 (based on the smallest AIC and SC values) is given as “non-competitive inhibition mode”. At CYP2C9 (substrate tolbutamide, mixed-type model), the α turned out to be 0.70 ± 0.49.
